According to BindingDB's records for doi:10.1016/j.bmcl.2011.06.023 (Merck Research Laboratories, 2011):
Values joined by “and” are separate entries in the source; they are usually repeats but may differ in a detail not shown here. Identical values can stand only once.

target: Smoothened (Mus musculus) (UniProt P56726); assay: Antagonist activity at smoothened expressed in mouse Shh Light2 cells assessed as inhibition of purmorphamine- induced Gli-dependent luciferase gene expression
Sequence (P56726 whole entry, looked up): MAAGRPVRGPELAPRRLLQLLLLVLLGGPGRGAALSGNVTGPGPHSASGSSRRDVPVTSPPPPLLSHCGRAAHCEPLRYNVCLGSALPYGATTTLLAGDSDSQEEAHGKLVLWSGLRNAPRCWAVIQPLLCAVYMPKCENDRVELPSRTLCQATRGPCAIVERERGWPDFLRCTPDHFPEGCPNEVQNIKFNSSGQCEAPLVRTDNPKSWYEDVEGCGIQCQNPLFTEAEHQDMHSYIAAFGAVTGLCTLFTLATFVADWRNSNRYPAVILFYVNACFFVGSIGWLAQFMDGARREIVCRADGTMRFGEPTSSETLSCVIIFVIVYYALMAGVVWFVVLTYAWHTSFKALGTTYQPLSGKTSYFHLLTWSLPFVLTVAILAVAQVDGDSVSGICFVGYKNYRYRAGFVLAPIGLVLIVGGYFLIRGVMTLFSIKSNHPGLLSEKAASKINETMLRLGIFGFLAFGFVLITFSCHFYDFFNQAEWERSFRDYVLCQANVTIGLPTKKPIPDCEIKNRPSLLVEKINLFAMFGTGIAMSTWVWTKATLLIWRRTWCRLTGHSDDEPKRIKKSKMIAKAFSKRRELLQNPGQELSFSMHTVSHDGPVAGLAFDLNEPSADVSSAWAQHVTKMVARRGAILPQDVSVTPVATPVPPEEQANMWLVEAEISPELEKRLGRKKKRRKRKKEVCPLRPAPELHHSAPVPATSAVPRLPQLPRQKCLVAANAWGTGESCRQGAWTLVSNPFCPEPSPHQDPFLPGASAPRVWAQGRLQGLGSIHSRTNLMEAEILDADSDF

SMILES	IC50
C[C@@]12CN(C(=O)Nc3ccnn3-c3ccccc3)CCN1C(=O)N([C@H]1C[C@@H]1c1ccccc1)C2=O	17 nM
O=C(Nc1cccc(Cl)c1Cl)N1CCn2c(c(O)n([C@H]3C[C@@H]3c3ccccc3)c2=O)C1	270 nM and 430 nM
O=C(Nc1ccnn1-c1cccc(Cl)c1)N1CCn2c(c(O)n([C@H]3C[C@@H]3c3ccccc3)c2=O)C1	8 nM
O=C(Nc1ccnn1-c1cccc(F)c1)N1CCn2c(c(O)n([C@H]3C[C@@H]3c3ccccc3)c2=O)C1	6 nM
C[C@@]12CN(C(=O)Nc3ccccc3-c3ccccc3)CCN1C(=O)N([C@H]1C[C@@H]1c1ccccc1)C2=O	23 nM
C[C@]12CN(C(=O)Nc3ccccc3-c3ccccc3)CCN1C(=O)N([C@H]1C[C@@H]1c1ccccc1)C2=O	1400 nM
CS(=O)(=O)c1cc(Cl)c(NC(=O)N2CCn3c(c(O)n([C@H]4C[C@@H]4c4ccccc4)c3=O)C2)c(Cl)c1	41 nM
O=C(Nc1ccccc1-c1ccccc1)N1CCn2c(c(O)n([C@H]3C[C@@H]3c3ccccc3)c2=O)C1	100 nM and 42 nM and 140 nM

Now from value to molecule:

IC50	SMILES
89 nM	O=C(Nc1cccnc1-c1ccsc1)N1CCn2c(c(O)n([C@H]3C[C@@H]3c3ccccc3)c2=O)C1
28 nM	O=C(Nc1cccnc1-c1ccccc1)N1CCn2c(c(O)n([C@H]3C[C@@H]3c3ccccc3)c2=O)C1
880 nM and 1400 nM	O=C(Nc1cccc(Cl)c1Cl)N1CCn2c(c(O)n([C@@H]3C[C@H]3c3ccccc3)c2=O)C1

target: Smoothened homolog (Homo sapiens, UniProt Q99835); assay: Displacement of BODIPY-cyclopamine from human Smo expressed in HEK293 cells in presence of 2% fetal calf serum
In short: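 Competition binding: displacement of fluorescently labeled bodipy-cyclopamine from recombinant human Smo expressed in HEK-293 cells. Run in 2% fetal calf serum and, separately, in 20% normal human serum. IC50 values are means of at least five experiments.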

Sequence of Smoothened homolog (Q99835 whole entry): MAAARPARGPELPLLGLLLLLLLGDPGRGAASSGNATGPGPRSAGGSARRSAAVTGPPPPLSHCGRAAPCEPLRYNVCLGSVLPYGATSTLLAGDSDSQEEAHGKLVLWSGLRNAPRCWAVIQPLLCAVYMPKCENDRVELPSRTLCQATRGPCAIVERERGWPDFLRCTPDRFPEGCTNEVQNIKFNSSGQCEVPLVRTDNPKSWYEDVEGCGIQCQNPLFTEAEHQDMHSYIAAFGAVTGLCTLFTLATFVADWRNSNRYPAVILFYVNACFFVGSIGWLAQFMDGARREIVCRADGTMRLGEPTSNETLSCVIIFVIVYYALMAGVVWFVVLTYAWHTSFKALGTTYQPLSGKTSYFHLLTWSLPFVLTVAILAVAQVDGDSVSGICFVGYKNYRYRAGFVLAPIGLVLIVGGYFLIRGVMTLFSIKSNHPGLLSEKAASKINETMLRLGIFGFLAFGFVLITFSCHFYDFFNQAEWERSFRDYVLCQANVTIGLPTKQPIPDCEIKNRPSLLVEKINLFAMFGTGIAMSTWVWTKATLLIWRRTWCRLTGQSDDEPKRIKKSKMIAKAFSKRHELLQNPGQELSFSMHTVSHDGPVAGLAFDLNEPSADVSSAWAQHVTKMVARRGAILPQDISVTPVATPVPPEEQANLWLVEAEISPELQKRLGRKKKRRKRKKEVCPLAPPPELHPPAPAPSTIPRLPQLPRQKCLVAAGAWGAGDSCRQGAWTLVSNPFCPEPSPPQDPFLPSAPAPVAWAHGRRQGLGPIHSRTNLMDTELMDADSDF

IC50	SMILES
48 nM and 21 nM	O=C(Nc1ccccc1-c1ccccc1)N1CCn2c(c(O)n([C@H]3C[C@@H]3c3ccccc3)c2=O)C1
